# T cell HTS = modulators of CD8 T cell-vesicle binding, primary screen, mouse 2C CD8+ T cells, flow cytometry. 2C CD8+ T cell-vesicle binding; stronger effect = lower value. response (vesicle binding), % at 7 µM. 330,000 tested, 0.068% active. AID 2052, 2009;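 active = response, share of CD8 T cells binding vesicles, and their 90th percentile fluorescence all below set limits, cut at about 80% in these data, passing the limit was not always enough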;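 note: values below 100% mean blocked vesicle binding to the CD8+ T cells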
#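 Test system: purified 2C TCR transgenic mouse naive CD8+ T cells. Probe or stimulus: QL9-peptide-loaded Drosophila micro-vesicles bearing Ld, ICAM-1 and B7-1. Incubation: binding step 1.5 h, 37 °C, antibody labelling 20 min, ice. Measured by: flow cytometry of vesicle-bound cells.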
# Rce1 inh = yeast Rce1p protease inhibitors, primary screen, biochemical, fluorescence, cell-free homogeneous. yeast membranes, quenched prenylated peptide cleavage fluorescence. calls only. 290,000 tested, 0.27% active;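 active = fall in fluorescence gain of 50% or more versus controls, with final raw signal at or below 3038400; inconclusive = same 50% fall but final raw signal above 3038400; inactive = fall in fluorescence gain under 50%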;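 note: plate controls were neutral control wells for no effect and wells lacking membranes for full effect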
# Target sequence (Q03530 whole entry, looked up): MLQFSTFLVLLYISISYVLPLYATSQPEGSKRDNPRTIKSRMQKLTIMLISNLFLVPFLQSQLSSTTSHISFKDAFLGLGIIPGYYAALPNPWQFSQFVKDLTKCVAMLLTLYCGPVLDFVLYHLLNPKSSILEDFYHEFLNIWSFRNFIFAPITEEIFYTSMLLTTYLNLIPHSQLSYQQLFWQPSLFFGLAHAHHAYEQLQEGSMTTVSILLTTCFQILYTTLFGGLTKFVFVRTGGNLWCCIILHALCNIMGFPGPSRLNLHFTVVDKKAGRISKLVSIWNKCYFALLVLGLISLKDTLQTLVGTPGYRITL
# proKLK7 act = proKLK7 zymogen activators, primary screen, biochemical, fluorescence intensity; purified proKLK7, EDANS-DABCYL substrate fluorescence; 100% is mature enzyme control, 0% vehicle; activation, % at 7 µM; 370,000 tested, 0.9% active; AID 652039, 2013;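 active = activation above the mean of all tested compounds plus 3 SD, computed per campaign excluding outliers beyond control limits, cut at about 13% in these data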
# CR mimetic SO = reduction of superoxide in aged yeast, primary screen, HTS; S. cerevisiae aged cells, superoxide DHE fluorescence; stronger effect = lower value; superoxide response (% of plate mean), % at 10 µM; 330,000 tested, 0.18% active; AID 2690, 2010;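 active = superoxide response under a set limit, about three screen SD below normal, cut at about 65% in these data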;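 note: yeast aged for seven days with compound at 30 °C before DHE staining; 100% = average MFI of all compound-treated wells on the plate with controls excluded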
# beta cell repl = inducers of MIN6 beta-cell proliferation, primary screen, ATP luminescence, uHTS; MIN6 cells proliferation, ATPlite luminescence, 48 h; cells starved in 0.2% serum; 100% = growth in 10% serum; 330,000 tested, 0.29% active; AID 2380, 2010; proliferation, % at 10 µM;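 active = compounds whose signal lies at least 3.5 SD above the mean of all wells on their plate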;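 note: 0% = DMSO-treated cells in low-serum medium and 100% = 10% serum control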
# V-ATPase pH = regulators of yeast V-ATPase proton pumping, primary screen, pHLuorin cytosolic pH fluorescence | 350,000 tested, 0.37% active | S. cerevisiae | response, % at 10 µM; in the data active = response mostly above about 7.3%, no sharp cut-off; inactive = mostly below about 5.4%; note: actives read high
# KLK7 act conf = proKLK7 zymogen activators, confirmation, biochemical, fluorescence intensity, triplicate | activation, % at 7 µM | shares compounds with proKLK7 act | 3,200 tested, 68% active | purified proKLK7, EDANS-DABCYL substrate fluorescence; scaled: vehicle 0, mature enzyme 100;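 active = activation, as change over the incubation, above the mean of all tested compounds plus 3 SD, cut at about 13% in these data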
# EDANS-DABCYL int = EDANS-DABCYL substrate optical interference, artefact control for kallikrein-7 zymogen activator project, biochemical, fluorescence intensity, high throughput; shares compounds with proKLK7 act; 3,200 tested, 80% active; no enzyme, 4 h; solvent 0%, active enzyme control 100%; activation, % at 7 µM; AID 686952, 2013;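 active = activation above the all-compound mean plus 3 SD, ignoring values outside control-based bounds, cut at about 4.8% in these data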;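 note: value is the 4 h activation minus the activation read at time zero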
# The depositor's hits bear a star; i = inactive; ? = inconclusive; . = no result given. Rows were chosen to be rich in hits. Some 1.9% of all compounds tested hit in one or more screens of this group.
SMILES,T cell HTS,Rce1 inh,proKLK7 act,CR mimetic SO,beta cell repl,V-ATPase pH,KLK7 act conf,EDANS-DABCYL int
CC(=O)Nc1ncnc2c1c(-c1ccc(Cl)cc1)nn2C(C)(C)C,241.9,i,13.4*,72.3,-2.1,3.6,1.3,0.3
CSc1ccc(Cl)c(C(=O)N2CCN(c3ncccn3)CC2)c1,255.7,.,1.0,107.7,1.7,-1.1,.,.
COC(=O)C(CC(C)C)NC(=O)C(N)Cc1ccccc1 (stereo unspecified),262.2,i,0.1,90.7,1.0,8.0,.,.
Cc1ccc(OCC(=O)NNC(=O)Cc2ccc(S(=O)(=O)N3CCOCC3)s2)cc1,350.2,i,-0.5,92.9,-6.2,2.9,.,.
C=CCOC(=O)COc1ccc2c(C)c(CC)c(=O)oc2c1,405.6,i,27.4*,99.7,-0.1,5.1,11.2,13.1*
CCOc1c2ccc(C(=O)NCc3ccc4c(c3)OCO4)cc2nn1CCOC,i,i,13.1*,96.2,-1.7,-0.6,-13.6,-19.2
CNC(=S)N=Nc1c(O)[nH]c2ccccc12,877.0,i,0.6,118.4,.,-0.2,.,.
CC(C)N(C)c1ncnc2c1ncn2[C@H]1CN(Cc2ccc(-c3ccccc3)cc2)C[C@@H](CO)O1,.,.,-0.3,.,.,.,.,.
C#CCn1c(=NC(=O)c2ccc(S(=O)(=O)N3CCCc4ccccc43)cc2)sc2cc(S(N)(=O)=O)ccc21,261.9,i,50.8*,93.1,0.0,1.2,7.5,23.9*
Cc1cc2[nH]c(=O)c(=O)[nH]c2cc1S(=O)(=O)NC1CCC(C)CC1 (stereo unspecified),389.2,i,14.8*,104.3,0.4,5.2,7.5,4.1*
CC1(C)CC(=O)C2=C(C1)N(CCN1CCOCC1)C1=C(C(=O)CC(C)(C)C1)C2c1cccc(F)c1,183.3,i,33.9*,94.5,2.0,1.9,23.2*,20.1*
Cc1nnsc1C(=O)Nc1ccc(S(=O)(=O)N2CCCCC2C)cc1 (stereo unspecified),467.6,i,-0.1,79.7,2.9,-4.3,.,.
Cc1ccc([C@H]2C[C@@H](O)[C@H](n3cc(COC(=O)c4ccccc4)nn3)CN2C(=O)c2cccs2)cc1,.,.,0.4,.,.,-0.9,.,.
CCCCCCC12C(=Cc3cc4c(cc31)OCCO4)c1cc(OC)c(OC)cc1C(CC(=O)OC)N2C(=O)OC (stereo unspecified),.,.,17.3*,.,.,.,-5.0,-16.5
COc1ccc(OC)c(S(=O)(=O)Nc2ccc(C(=O)Nc3cc(C)on3)cc2)c1,.,.,0.6,.,.,.,.,.
CCC(C(=O)N1CCN(Cc2ccc3c(c2)OCO3)CC1)n1nnc2ccccc2c1=O (stereo unspecified),.,.,0.4,.,.,1.1,.,.
CC[C@]12c3[nH]c4cc(-c5ccco5)ccc4c3CCN1C(=O)[C@@H](CC(=O)NCCCN(C)C)C[C@@H]2C(=O)N1CCN(C(=O)C2CC2)CC1,.,.,63.7*,96.7,.,-1.1,51.9*,66.2*
CNc1nc(-c2ccccc2)cc(C)c1S(C)(=O)=O,436.2,i,20.0*,94.2,2.8,-1.3,3.6,-2.4
Cc1c(O)ccc2c(CC(=O)N[C@@H](Cc3ccc(O)cc3)C(=O)O)cc(=O)oc12,153.7,i,39.5*,98.0,3.2,-2.1,64.6*,68.5*
COC(=O)Cn1c(=O)cnc2ccccc21,701.7,i,0.1,106.8,-2.5,1.7,.,.
COc1ccc(C)cc1N(C(=O)c1ccccc1)c1nc2ccccc2s1,345.7,i,-1.5,98.3,-3.8,0.6,.,.
CCCCCC(=O)Nc1c(-c2ccc(OC)cc2)c(=O)c2ccccc2n1C,262.2,i,16.9*,102.5,0.2,0.2,2.6,0.7
